Experimental findings from ChEMBL document CHEMBL4308887, “Synthesis and biological evaluation of clovamide analogues with catechol functionality as potent Parkinson's disease agents in vitro and in vivo” (Bioorg Med Chem Lett, 2019) are described below.

The subject of data set [1] is SH-SY5Y. As to the kind of experiment: Protection against H2O2-induced oxidative stress in human SH-SY5Y cells assessed as reactive oxygen species level at 10 uM preincubated for 6 hrs followed by H2O2 addition and measured after 24 hrs by DHE dye based flow cytometry (reference value: 18.6%). The data set is classed as functional.
The test system of data set [2] is SH-SY5Y. As to the kind of experiment: Cytotoxicity against non-stimulated human SH-SY5Y cells assessed as effect on cell viability at 1 to 100 uM measured after 24 hrs by MTT assay. A general note: Tetrazolium dyes change colour on reduction, which living cells bring about.
Data set [3] deals with SH-SY5Y. As to the kind of experiment: Protection against H2O2-induced oxidative stress in human SH-SY5Y cells assessed as reactive oxygen species level at 1 uM preincubated for 6 hrs followed by H2O2 addition and measured after 24 hrs by DHE dye based flow cytometry (reference value: 18.6%). It counts as functional.
Data set [4] deals with SH-SY5Y. As to the kind of experiment: Protection against H2O2-induced oxidative stress in human SH-SY5Y cells assessed as increase in SOD activity preincubated for 6 hrs followed by H2O2 addition and measured after 24 hrs by xanthine oxidase method. The data set is classed as functional, cell-based. In outline:
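Cellular SOD activity (units) and MDA content (μmol/g) measured in SH-SY5Y after pretreatment (1, 10 μM) and 600 μM H₂O₂. Mean ± S.E.M. of three independent experiments.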

The test system of data set [5] is SH-SY5Y. As to the kind of experiment: Protection against H2O2-induced apoptosis in human SH-SY5Y cells assessed as late apoptotic cells at 1 uM preincubated for 6 hrs followed by H2O2 addition and measured after 24 hrs by Annexin V-FITC/propidium iodide staining based flow cytometry (reference value: 77.5%). The data set is classed as functional. A general note: In flow cytometry, cells or beads pass a laser one at a time.

Data set [6] can be described thus: Activation of PI3K/Akt/mTOR signaling in human SH-SY5Y cells assessed as up regulation of H2O2-induced HO-1 expression at 10 uM preincubated for 6 hrs followed by H2O2 addition and after 24 hrs in presence of PI3K/Akt/mTOR inhibitor rapamycin by Western blot analysis. It counts as cell-based. Summed up:
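SH-SY5Y cells preincubated 1 h with one inhibitor: SB203580 10 μM, LY294002 5 μM, U0126 10 μM, SP600125 5 μM or rapamycin 100 nM. Then 1 (10 μM) for 6 h, then 600 μM H₂O₂. HO-1 measured by western blot and densitometry. Mean ± S.E.M., three independent experiments.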

The subject of data set [7] is SH-SY5Y. As to the kind of experiment: Protection against H2O2-induced apoptosis in human SH-SY5Y cells assessed as early apoptotic cells at 10 uM preincubated for 6 hrs followed by H2O2 addition and measured after 24 hrs by Annexin V-FITC/propidium iodide staining based flow cytometry (reference value: 6.6%). It counts as functional.
The subject of data set [8] is SH-SY5Y. As to the kind of experiment: Induction of apoptosis in non-stimulated human SH-SY5Y cells assessed as necrotic cells at 10 uM measured after 6 hrs by Annexin V-FITC/propidium iodide staining based flow cytometry (reference value: 0.6%). It counts as cell-based.
Data set [9] concerns SH-SY5Y. As to the kind of experiment: Induction of oxidative stress in non-stimulated human SH-SY5Y cells assessed as reactive oxygen species level at 10 uM after 6 hrs by DHE dye based flow cytometry (reference value: 4.8%). The data set is classed as cell-based.
For data set [10], the system named is SH-SY5Y. As to the kind of experiment: Induction of apoptosis in non-stimulated human SH-SY5Y cells assessed as late apoptotic cells at 10 uM measured after 6 hrs by Annexin V-FITC/propidium iodide staining based flow cytometry (reference value: 2.3%). The data set is classed as cell-based.
Data set [11] relates to SH-SY5Y. As to the kind of experiment: Protection against H2O2-induced mitochondrial dysfunction in human SH-SY5Y cells assessed as mitochondrial membrane potential at 10 uM preincubated for 6 hrs followed by H2O2 addition and measured after 24 hrs by Rh123 staining based flow cytometry (reference value: 26.31 +/- 3.32%). It counts as functional. In outline:
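ΔΨm examined by inverted fluorescence microscopy and flow cytometry after pretreatment (1, 10 μM) and 600 μM H₂O₂. Reported as % of control. Mean ± S.E.M., three independent experiments.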

Data set [12] is described as follows: Tmax in Sprague-Dawley rat at 25 mg/kg, po by LC-MS/MS analysis. It counts as ADME, organism-based. The settings on record: in vivo. Summed up:
(§1)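 Male Sprague–Dawley rats (n = 3) dosed i.v. 5 mg/kg (5% DMSO, 2% F68, 93% saline) or p.o. 25 mg/kg (0.5% methylcellulose, 1% Tween 80). Orbital blood at 0.083–24 h (12 points). Plasma concentration–time profiles gave Cl, Vdss, AUC, T1/2, Tmax, Cmax, MRT and absolute F.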

Data set [13] in a line: Activation of PI3K/Akt/mTOR signaling in human SH-SY5Y cells assessed as up regulation of HO-1 expression at 0.1 uM after 24 hrs by Western blot analysis relative to control. It counts as cell-based. In outline:
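HO-1 western blot in SH-SY5Y cells incubated 24 h with 1 at 0.1, 1 or 10 μM, without H₂O₂. Band densitometry expressed as % of control. Mean ± S.E.M. from three independent experiments.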
Background: Immunoblotting shows a protein as a band on a membrane.

A short description of data set [14]: Volume of distribution at steady state in Sprague-Dawley rat at 5 mg/kg, iv by LC-MS/MS analysis. It counts as ADME, organism-based. As to conditions: in vivo, read-out: Vdss. In outline: as §1
Data set [15] can be described thus: Clearance in Sprague-Dawley rat at 5 mg/kg, iv by LC-MS/MS analysis. As to conditions: in vivo. The data set is classed as ADME, organism-based. Summed up:
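Male Sprague–Dawley rats dosed with 1 at 5 mg/kg i.v. (vehicle 5% DMSO, 2% F68, 93% saline) or 25 mg/kg p.o. (0.5% methylcellulose with 1% Tween 80). Orbital blood sampled at 0.083–24 h, 12 time points. Plasma PK parameters derived. Mean ± SD, n = 3.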

Another data set deals with Mus musculus. As to the kind of experiment: Anti-parkinson's activity in MPTP-induced C57Bl/6 mouse model of Parkinson's disease assessed as increase in tyrosine hydroxylase expression in striatum at 10 to 20 mg/kg, ig pretreated for 10 days followed by MPTP challenge measured 10 days post MPTP addition by Western blot analysis. The data set is classed as functional, organism-based. Summed up: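 Tissue taken 10 days after MPTP injection from mice dosed orally with 1 (10 or 20 mg/kg). TH in SNpc and striatum by western blot, and by DAB immunostaining. Three of the mice per group analysed. Mean ± S.D., n = 6 mice/group.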

Data set [16] deals with SH-SY5Y. As to the kind of experiment: Induction of mitochondrial dysfunction in non-stimulated human SH-SY5Y cells assessed as mitochondrial membrane potential at 10 uM measured after 6 hrs by Rh123 staining based flow cytometry (reference value: 97.6 %). The data set is classed as cell-based.
The test system of data set [17] is SH-SY5Y. As to the kind of experiment: Induction of apoptosis in non-stimulated human SH-SY5Y cells assessed as effect on ratio of Bax/Bcl2 expression at 1 to 10 uM measured after 6 hrs by Western blot analysis. The data set is classed as cell-based. In outline:
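Bax, Bcl-2 and cleaved caspase-3 measured by western blot in SH-SY5Y cells given 1 alone, with β-actin as internal standard. Mean ± S.E.M. of three independent experiments.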

For data set [18], the system named is SH-SY5Y. As to the kind of experiment: Protection against H2O2-induced apoptosis in human SH-SY5Y cells assessed as decrease in ratio of Bax/Bcl2 expression preincubated for 6 hrs followed by H2O2 addition and measured after 24 hrs by Western blot analysis. The data set is classed as functional, cell-based. In outline: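 Western blot of Bax, Bcl-2 and cleaved caspase-3 in SH-SY5Y after pretreatment (1, 10 μM) and 600 μM H₂O₂. β-actin internal standard; Bax/Bcl-2 ratio from densitometry. Mean ± S.E.M., three independent experiments.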

The term Tmax denotes the time from dosing to the highest level. What is called clearance is a measure of how efficiently the substance is removed, as volume per time. Read a low clearance as a low capacity for elimination.

Calls of active or inactive are those of the source. No cut-off for these calls is given here.

On to `COC(=O)[C@H](Cc1ccccc1)NC(=O)/C=C/c1ccc(O)c(O)c1` [N-CAFFEOYL-PHENYLALANINE METHYL ESTER], for which the Activity in the data set on SH-SY5Y [1] is 6.6%; in the data set with SH-SY5Y [2], “Non-Toxic”; in the data set on SH-SY5Y [3], 14%; in the data set on SH-SY5Y [4], “Dose-dependent effect”; in the data set on SH-SY5Y [5] it was 17.8%; in the data set on SH-SY5Y [7], 4.5%. Moreover, the Activity with SH-SY5Y [8] stood at 1.1%; with SH-SY5Y [9] it was 7.3%; in the data set on SH-SY5Y [10], 2.7%; in the data set with SH-SY5Y [11], 98.3%; in data set [13] it was 111%; in the data set with SH-SY5Y [16], 98.1%. Also, the Activity result in the data set on SH-SY5Y [17] was “Non-Toxic”; with SH-SY5Y [18], “Dose-dependent effect”. Besides, the outcome in [6] was inactive. In addition, the Tmax in data set [12] is 2 h. Further, in [14], the Vd is 2.25 L/kg. The compound also had a clearance in data set [15] of 25.5 mL/min/kg. Further, the outcome in the data set with Mus musculus was Active.
